Assay results as given in ChEMBL document CHEMBL1275477, “Discovery and characterization of QPT-1, the progenitor of a new class of bacterial topoisomerase inhibitors” (Antimicrob Agents Chemother, 2008).
pIC50: −log10 of the molar value. Converted amounts (≈) assume the structure as drawn.

How the values were obtained:
[1] = Inhibition of Escherichia coli DNA gyrase by gel electrophoresis
Staphylococcus aureus [2] = assay: Antibacterial activity against Staphylococcus aureus ATCC 29213 by broth microdilution method; assay type: functional
Summary of the method: (§1)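 Broth microdilution MIC following National Committee for Clinical Laboratory Standards methods. Plasmid-borne GyrB in transformed S. aureus strains was overexpressed by adding 100 ng/ml doxycycline.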

[3] = Oral bioavailability in lethal systemic CF-1 mouse infection model at 20.3 mg/kg, po; assay type: ADME, organism-based; details: in vivo
Summary of the method: (§2)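 Mouse pharmacokinetics: single dose in 0.2 ml, given orally (pH 4.5 acetate-buffered 20% DMSO–methylcellulose suspension) or intravenously (20% hydroxypropyl beta-cyclodextrin, pH 7 phosphate buffer). Plasma sampled to 480 min: iv at 0, 2, 15, 30, 60, 120, 240, 480 min; oral at 0, 20, 30, 60, 120, 240, 360, 480 min. Three mice per time point; mean concentration–time data analysed noncompartmentally.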

Staphylococcus aureus [4] = assay: Antibacterial activity against methicillin and ciprofloxacin-resistant Staphylococcus aureus UC12673 by broth microdilution method; assay type: functional; summary of the method: as §1
[5] = Clearance in lethal systemic CF-1 mouse infection model at 21.6 mg/kg, iv; assay type: ADME, organism-based; design: dose 21.6 mg/kg, route intravenous; details: in vivo; summary of the method: as §2
Staphylococcus aureus [6] = assay: Antibacterial activity against Staphylococcus aureus UC9218 by broth microdilution method in presence of 50% serum; assay type: functional; summary of the method: as §1
Staphylococcus aureus [7] = assay: Antibacterial activity against Staphylococcus aureus UC9218 by broth microdilution method in presence of 25% serum; assay type: functional; summary of the method: as §1
Staphylococcus aureus [8] = assay: Antimicrobial activity against Staphylococcus aureus USA200 harboring […] S84L and parC R400C mutant gene by broth microdilution method; assay type: functional; summary of the method: as §1
[9] = Volume of distribution at steady state in lethal systemic CF-1 mouse infection model at 21.6 mg/kg, iv; assay type: ADME, organism-based; design: dose 21.6 mg/kg, route intravenous; details: in vivo, read-out: Vdss
Enterococcus faecalis = assay: Antibacterial activity against Enterococcus faecalis UC9217 by broth microdilution method; assay type: functional; summary of the method: as §1
Staphylococcus aureus [10] = assay: Antimicrobial activity against Staphylococcus aureus MW2 harboring parC R400C mutant gene by broth microdilution method; assay type: functional; summary of the method: as §1
Streptococcus pneumoniae [11] = assay: Antibacterial activity against Streptococcus pneumoniae UC9912 by broth microdilution method; assay type: functional; summary of the method: as §1
Staphylococcus aureus [12] = assay: Antibacterial activity against methicillin-susceptible Staphylococcus aureus by broth microdilution method; assay type: functional; summary of the method: as §1
Staphylococcus aureus [13] = assay: Antibacterial activity against norA-deficient Staphylococcus aureus RN4220 by broth microdilution method; assay type: functional; summary of the method: as §1
Streptococcus pneumoniae [14] = assay: Antibacterial activity against Streptococcus pneumoniae UC15142 by broth microdilution method; assay type: functional; summary of the method: as §1
[15] = Cmax in lethal systemic CF-1 mouse infection model at 21.6 mg/kg, iv; assay type: ADME, organism-based; design: dose 21.6 mg/kg, route intravenous; details: in vivo; summary of the method: as §2
Haemophilus influenzae [16] = assay: Antibacterial activity against acrAB-deficient Haemophilus influenzae 31809 by broth microdilution method; assay type: functional; summary of the method: as §1
Staphylococcus aureus [17] = assay: Antibacterial activity against methicillin-resistant Staphylococcus aureus UC9213 in orally dosed lethal systemic CF-1 mouse infection model; assay type: functional; details: UC9213, po
Summary of the method: (§3)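 Lethal systemic infection in female CF-1 mice (20 g), infected intraperitoneally with enough bacteria to kill 90–100% of untreated mice. Thawed cultures were suspended in brain heart infusion broth with 4% (wt/vol) dried brewer's yeast. Drug given orally or subcutaneously at 1 and 5 h postinfection, at five or more dose levels, six mice per level. Survival followed for 1 week; ED50 by probit analysis.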

Streptococcus pyogenes = assay: Antibacterial activity against Streptococcus pyogenes UC152 by broth microdilution method; assay type: functional; summary of the method: as §1
[18] = Half life in lethal systemic CF-1 mouse infection model at 20.3 mg/kg, po; assay type: ADME, organism-based; design: dose 20.3 mg/kg, route oral; details: in vivo; summary of the method: as §2
Staphylococcus aureus [19] = assay: Antibacterial activity against ciprofloxacin-resistant Staphylococcus aureus ATCC 29213 by broth microdilution method; assay type: functional; summary of the method: as §1
Staphylococcus aureus [20] = assay: Antimicrobial activity against Staphylococcus aureus COL harboring gyrB V28A mutant gene by broth microdilution method; assay type: functional; summary of the method: as §1
Escherichia coli [21] = assay: Antibacterial activity against Escherichia coli UC6674 by broth microdilution method; assay type: functional; summary of the method: as §1
Staphylococcus aureus [22] = assay: Antibacterial activity against methicillin-susceptible Staphylococcus aureus UC9218 by broth microdilution method; assay type: functional; summary of the method: as §1
[23] = Half life in lethal systemic CF-1 mouse infection model at 21.6 mg/kg, iv; assay type: ADME, organism-based; design: dose 21.6 mg/kg, route intravenous; details: in vivo; summary of the method: as §2
[24] = AUC (0 to infinity) in lethal systemic CF-1 mouse infection model at 20.3 mg/kg, po; assay type: ADME, organism-based; design: dose 20.3 mg/kg, route oral, time infinity; details: in vivo; summary of the method: as §2
[25] = Inhibition of Escherichia coli DNA topoisomerase 4 by gel electrophoresis
Streptococcus pneumoniae [26] = assay: Antibacterial activity against ciprofloxacin-resistant Streptococcus pneumoniae by broth microdilution method; assay type: functional; summary of the method: as §1
Staphylococcus aureus [27] = assay: Antimicrobial activity against Staphylococcus aureus RN4220 expressing gyrB D437N mutant gene by broth microdilution method; assay type: functional; summary of the method: as §1
Staphylococcus aureus [28] = assay: Antibacterial activity against ciprofloxacin-resistant Staphylococcus aureus by broth microdilution method; assay type: functional; summary of the method: as §1
[29] = Inhibition of human DNA topoisomerase 4 by gel electrophoresis
Escherichia coli [30] = assay: Antibacterial activity against tolC-deficient Escherichia coli UC31708 by broth microdilution method; assay type: functional; summary of the method: as §1
Staphylococcus aureus [31] = assay: Antibacterial activity against methicillin-resistant Staphylococcus aureus by broth microdilution method; assay type: functional; summary of the method: as §1
[32] = Cmax in lethal systemic CF-1 mouse infection model at 20.3 mg/kg, po; assay type: ADME, organism-based; design: dose 20.3 mg/kg, route oral; details: in vivo; summary of the method: as §2
[33] = test system: Staphylococcus epidermidis; assay: Antibacterial activity against methicillin and ciprofloxacin-resistant Staphylococcus epidermidis UC12084 by broth microdilution method; assay type: functional; summary of the method: as §1
Staphylococcus aureus [34] = assay: Antibacterial activity against methicillin-resistant Staphylococcus aureus UC9213 by broth microdilution method; assay type: functional; summary of the method: as §1
Staphylococcus aureus [35] = assay: Antimicrobial activity against Staphylococcus aureus 286607-R1 by broth microdilution method; assay type: functional; summary of the method: as §1
Moraxella catarrhalis = assay: Antibacterial activity against Moraxella catarrhalis UC3067 by broth microdilution method; assay type: functional; summary of the method: as §1
Enterococcus faecium = assay: Antibacterial activity against Enterococcus faecium UC12712 by broth microdilution method; assay type: functional; summary of the method: as §1
Staphylococcus aureus [36] = assay: Antimicrobial activity against methicillin-resistant Staphylococcus aureus SUAR 1015-01 harboring gyrA S84L, parC S80F and parE S189R mutant gene by broth microdilution method; assay type: functional; summary of the method: as §1
[37] = AUC (0 to infinity) in lethal systemic CF-1 mouse infection model at 21.6 mg/kg, iv; assay type: ADME, organism-based; design: time infinity, dose 21.6 mg/kg, route intravenous; details: in vivo; summary of the method: as §2
[38] = Tmax in lethal systemic CF-1 mouse infection model at 20.3 mg/kg, po; assay type: ADME, organism-based; design: dose 20.3 mg/kg, route oral; details: in vivo; summary of the method: as §2
Mus musculus = assay: Toxicity in lethal systemic CF-1 mouse infection model assessed as adverse effects at 200 mg/kg, po; assay type: organism-based; design: dose 200 mg/kg, route oral; details: in vivo
Haemophilus influenzae [39] = assay: Antibacterial activity against Haemophilus influenzae UC30063 by broth microdilution method; assay type: functional; summary of the method: as §1
Streptococcus pneumoniae [40] = assay: Antibacterial activity against Streptococcus pneumoniae by broth microdilution method; assay type: functional; summary of the method: as §1
Escherichia coli [41] = assay: Antibacterial activity against acrAB-deficient Escherichia coli UC31701 by broth microdilution method; assay type: functional; summary of the method: as §1
Staphylococcus aureus [42] = assay: Antibacterial activity against methicillin-resistant Staphylococcus aureus UC9213 infected in subcutaneously dosed lethal systemic CF-1 mouse infection model; assay type: functional; details: UC9213, sc; summary of the method: as §3
Staphylococcus aureus [43] = assay: Antimicrobial activity against Staphylococcus aureus 286607-R1 harboring wild type gyrB by broth microdilution method; assay type: functional; summary of the method: as §1
Staphylococcus aureus [44] = assay: Antibacterial activity against quinoline pyrimidine trione-resistant Staphylococcus aureus ATCC 29213 by broth microdilution method; assay type: functional; summary of the method: as §1
Staphylococcus aureus [45] = assay: Antibacterial activity against Staphylococcus aureus RN4220 by broth microdilution method; assay type: functional; summary of the method: as §1

SMILES: CC1CN2c3ccc([N+](=O)[O-])cc3CC3(C(=O)NC(=O)NC3=O)C2C(C)O1 (racemic)
- pIC50 [1]: 5.05
- MIC (Staphylococcus aureus [2]): 1 µg/mL (≈ 2.67 µM)
- bioavailability [3]: 94.7%
- MIC (Staphylococcus aureus [4]): 1 µg/mL (≈ 2.67 µM)
- clearance [5]: 11.6 mL/min/kg
- MIC (Staphylococcus aureus [6]): 4 µg/mL
- MIC (Staphylococcus aureus [7]): 2 µg/mL
- MIC (Staphylococcus aureus [8]): 1 µg/mL (≈ 2.67 µM)
- Vd [9]: 0.623 L/kg
- MIC (Enterococcus faecalis): 4 µg/mL (≈ 10.7 µM)
- MIC (Staphylococcus aureus [10]): 1 µg/mL (≈ 2.67 µM)
- MIC (Streptococcus pneumoniae [11]): 4 µg/mL (≈ 10.7 µM)
- MIC50 (Staphylococcus aureus [12]): 1 µg/mL (≈ 2.67 µM)
- MIC90 (Staphylococcus aureus [12]): 1 µg/mL (≈ 2.67 µM)
- MIC (Staphylococcus aureus [13]): 1 µg/mL (≈ 2.67 µM)
- MIC (Streptococcus pneumoniae [14]): 4 µg/mL (≈ 10.7 µM)
- Cmax [15]: 15700 ng/mL
- MIC (Haemophilus influenzae [16]): < 0.06 µg/mL
- ED50 (Staphylococcus aureus [17]): 19.5 mg/kg
- MIC (Streptococcus pyogenes): 2 µg/mL (≈ 5.34 µM)
- half-life [18]: 0.927 h
- MIC (Staphylococcus aureus [19]): 1 µg/mL (≈ 2.67 µM)
- MIC (Staphylococcus aureus [20]): 1 µg/mL (≈ 2.67 µM)
- MIC (Escherichia coli [21]): 4 µg/mL (≈ 10.7 µM)
- MIC (Staphylococcus aureus [22]): 1 µg/mL (≈ 2.67 µM)
- half-life [23]: 1.22 h
- AUC(0-inf) [24]: 27600 ng·h/mL
- pIC50 [25]: 4.52
- MIC50 (Streptococcus pneumoniae [26]): 4 µg/mL (≈ 10.7 µM)
- MIC90 (Streptococcus pneumoniae [26]): 8 µg/mL (≈ 21.4 µM)
- MIC (Staphylococcus aureus [27]): 1 µg/mL (≈ 2.67 µM)
- MIC50 (Staphylococcus aureus [28]): 1 µg/mL (≈ 2.67 µM)
- MIC90 (Staphylococcus aureus [28]): 1 µg/mL (≈ 2.67 µM)
- pIC50 [29]: 3.70
- MIC (Escherichia coli [30]): < 0.06 µg/mL
- MIC (Staphylococcus aureus [31]): 1 µg/mL (≈ 2.67 µM)
- MIC50 (Staphylococcus aureus [31]): 1 µg/mL (≈ 2.67 µM)
- MIC90 (Staphylococcus aureus [31]): 2 µg/mL (≈ 5.34 µM)
- Cmax [32]: 15700 ng/mL
- MIC [33]: 1 µg/mL (≈ 2.67 µM)
- MIC (Staphylococcus aureus [34]): 1 µg/mL (≈ 2.67 µM)
- MIC (Staphylococcus aureus [35]): 16 µg/mL (≈ 42.7 µM)
- MIC (Moraxella catarrhalis): 2 µg/mL (≈ 5.34 µM)
- MIC (Enterococcus faecium): 8 µg/mL (≈ 21.4 µM)
- MIC (Staphylococcus aureus [36]): 0.5 µg/mL (≈ 1.34 µM)
- AUC(0-inf) [37]: 31000 ng·h/mL
- Tmax [38]: 1 h
- Activity (Mus musculus): Non-toxic
- MIC (Haemophilus influenzae [39]): 0.5 µg/mL (≈ 1.34 µM)
- MIC50 (Streptococcus pneumoniae [40]): 4 µg/mL (≈ 10.7 µM)
- MIC90 (Streptococcus pneumoniae [40]): 8 µg/mL (≈ 21.4 µM)
- MIC (Escherichia coli [41]): 0.125 µg/mL (≈ 0.334 µM)
- ED50 (Staphylococcus aureus [42]): 12.5 mg/kg
- MIC (Staphylococcus aureus [43]): 4 µg/mL (≈ 10.7 µM)
- MIC (Staphylococcus aureus [44]): 8 µg/mL (≈ 21.4 µM)
- MIC (Staphylococcus aureus [45]): 1 µg/mL (≈ 2.67 µM)
